{"source": "ChEMBL document CHEMBL2062389", "about": "“Novel Cyclopropyl-Indole Derivatives as HIV Non-Nucleoside Reverse Transcriptase Inhibitors” (ACS Med Chem Lett, 2012)", "key": {"[1]": {"system": "Human immunodeficiency virus 1", "experiment": "Antiviral activity against Human immunodeficiency virus 1 infected in human 293T cells assessed as inhibition of viral replication after 48 hrs by luminescence analysis", "assay_type": "functional, organism-based", "conditions": "Human immunodeficiency virus 1, HEK-293T", "procedure,_shortened": "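Single-cycle, nonreplicative phenotypic assay against wild-type HIV-1, using virus-like particles made with an HIV-1 retroviral vector system. Compounds incubated with 293T cells and VLPs for 48 h. Inhibition quantified by luminescence and reported as IC50 (μM).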"}, "[2]": {"experiment": "Cytotoxicity against human 293T cells after 48 hrs by colorimetric analysis", "assay_type": "cell-based", "conditions": "HEK-293T cells"}}, "data": [{"molecule": "CCOC(=O)c1[nH]c2ccc(Cl)cc2c1C1(c2cccs2)CC1", "values": [{"measurement": "IC50", "setting": "[1]", "result": 0.065, "unit": "µM"}, {"measurement": "CC50 at 48 h", "setting": "[2]", "result": 67.1, "unit": "µM"}]}, {"molecule": "O=C(O)c1[nH]c2ccc(Cl)cc2c1C1(c2ccccc2)CC1", "values": [{"measurement": "IC50", "setting": "[1]", "result": 28.5, "unit": "µM"}, {"measurement": "CC50 at 48 h", "setting": "[2]", "result": 92.3, "unit": "µM"}]}, {"molecule": "CCOC(=O)c1[nH]c2ccc(Cl)cc2c1C1(c2ccccc2)CC1", "values": [{"measurement": "IC50", "setting": "[1]", "result": 0.085, "unit": "µM"}, {"measurement": "CC50 at 48 h", "setting": "[2]", "result": 30.3, "unit": "µM"}]}, {"molecule": "NC(=O)c1[nH]c2ccc(Cl)cc2c1C1(c2ccccc2)CC1", "values": [{"measurement": "IC50", "setting": "[1]", "result": 0.096, "unit": "µM"}, {"measurement": "CC50 at 48 h", "setting": "[2]", "result": 14.2, "unit": "µM"}]}, {"molecule": "CCOC(=O)c1[nH]c2ccc(Cl)cc2c1C1(C)CC1", "values": [{"measurement": "IC50", "setting": "[1]", "result": 2.25, "unit": "µM"}, {"measurement": "CC50 at 48 h", "setting": "[2]", "result": 44.3, "unit": "µM"}]}, {"molecule": "CCOC(=O)c1[nH]c2ccc(Br)cc2c1C1(c2ccccc2)CC1", "values": [{"measurement": "IC50", "setting": "[1]", "result": 0.066, "unit": "µM"}, {"measurement": "CC50 at 48 h", "setting": "[2]", "result": 24.5, "unit": "µM"}]}, {"molecule": "O=C(O)c1[nH]c2ccc(Cl)cc2c1C1(c2cccs2)CC1", "values": [{"measurement": "IC50", "setting": "[1]", "result": 48.2, "unit": "µM"}, {"measurement": "CC50 at 48 h", "setting": "[2]", "result": 140, "unit": "µM"}]}, {"molecule": "NC(=O)c1[nH]c2ccc(Cl)cc2c1C1(c2cccs2)CC1", "values": [{"measurement": "IC50", "setting": "[1]", "result": 0.121, "unit": "µM"}, {"measurement": "CC50 at 48 h", "setting": "[2]", "result": 25.6, "unit": "µM"}]}, {"molecule": "OCc1[nH]c2ccc(Cl)cc2c1C1(c2ccccc2)CC1", "values": [{"measurement": "IC50", "setting": "[1]", "result": 8.25, "unit": "µM"}, {"measurement": "CC50 at 48 h", "setting": "[2]", "result": 34.1, "unit": "µM"}]}, {"molecule": "OCc1[nH]c2ccc(Cl)cc2c1C1(c2cccs2)CC1", "values": [{"measurement": "IC50", "setting": "[1]", "result": 14.4, "unit": "µM"}, {"measurement": "CC50 at 48 h", "setting": "[2]", "result": 36.6, "unit": "µM"}]}, {"molecule": "Cc1ccnc2c1NC(=O)c1cccnc1N2C1CC1", "note": "[NEVIRAPINE]", "values": [{"measurement": "IC50", "setting": "[1]", "result": 0.087, "unit": "µM"}]}]}
